We go through 14 compounds from ChEMBL document CHEMBL1212820, “Novel hinge binder improves activity and pharmacokinetic properties of BRAF inhibitors” (J Med Chem, 2010).

In data set [1] the target is T1, Serine/threonine-protein kinase B-raf (Homo sapiens, UniProt P15056, V600E). The experiment in a line: Inhibition of B-Raf V600E mutant. The method in brief:
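Enzymatic IC50 determined in vitro against purified V600E BRAF.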

Data set [2] concerns the target T1, Serine/threonine-protein kinase B-raf. Description: Inhibition of BRAF V600E mutant-mediated ERK phosphorylation in human WM266.4 cells. The format is cell-based. In outline:
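Cellular IC50 for inhibition of phosphoERK formation.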

The nature of data set [3]: Growth inhibition of human WM266.4 cells expressing BRAF V600E mutant after 5 days by SRB assay. The format is functional. The conditions noted are these: WM 266-4, 120 h. In outline:
(§1)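 Antiproliferative SRB assay in WM266.4 (BRAF mutant), WM1361 (NRAS mutant) and D24 (BRAF/NRAS wild-type) melanoma cells, with GI50 derived from the assay.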
A general note: In SRB staining, fixed cells bind dye roughly in proportion to their protein.

The nature of data set [4]: Cmax in BALB/cAnNCrl mouse at 10 mg/kg, po. The conditions noted are these: in vivo.
Data set [5] can be described thus: Tmax in BALB/cAnNCrl mouse at 10 mg/kg, po. The conditions noted are these: in vivo.
Data set [6] can be described thus: Half life in BALB/cAnNCrl mouse at 10 mg/kg, po. The conditions noted are these: in vivo.
Data set [7] can be described thus: Oral bioavailability in BALB/cAnNCrl mouse at 10 mg/kg. Particulars: in vivo.
The nature of data set [8]: Ratio of Cmax in BALB/cAnNCrl mouse to GI50 for human WM266.4 cells.
Data set [9] in a line: Selectivity index, ratio of GI50 for human WM1361 cells to GI50 for human WM266.4 cells. The format is functional. In outline:
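GI50 values from the SRB proliferation assay, expressed relative to the GI50 in WM266.4 (BRAF mutant) cells.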

Data set [10] can be described thus: Growth inhibition of human WM1361 cells expressing NRAS mutant after 5 days by SRB assay. The data set is classed as functional. The conditions noted are these: WM1361, 120 h. The method in brief: as §1
Data set [11] can be described thus: Growth inhibition of D24 after 5 days by SRB assay. The data set is classed as functional. The method in brief: as §1
The nature of data set [12]: Selectivity index, ratio of GI50 for human WM1361 cells to GI50 for human WM266.4.

As usually defined, the IC50 is the concentration needed to halve the response being measured. What is called GI50 is the concentration at which growth is held to half of that of the control. High values mean less potent growth inhibition, low ones more potent growth inhibition. In general, Cmax refers to the highest concentration seen after dosing. As a reminder, the Tmax is the time from dosing to the highest level. The half-life is the time needed for the level to fall by half in the phase considered. In general, bioavailability refers to the share of a dose that reaches the circulation, judged against a reference dose that is usually intravenous.

T1 sequence (P15056 2-766 V600E limits assumed): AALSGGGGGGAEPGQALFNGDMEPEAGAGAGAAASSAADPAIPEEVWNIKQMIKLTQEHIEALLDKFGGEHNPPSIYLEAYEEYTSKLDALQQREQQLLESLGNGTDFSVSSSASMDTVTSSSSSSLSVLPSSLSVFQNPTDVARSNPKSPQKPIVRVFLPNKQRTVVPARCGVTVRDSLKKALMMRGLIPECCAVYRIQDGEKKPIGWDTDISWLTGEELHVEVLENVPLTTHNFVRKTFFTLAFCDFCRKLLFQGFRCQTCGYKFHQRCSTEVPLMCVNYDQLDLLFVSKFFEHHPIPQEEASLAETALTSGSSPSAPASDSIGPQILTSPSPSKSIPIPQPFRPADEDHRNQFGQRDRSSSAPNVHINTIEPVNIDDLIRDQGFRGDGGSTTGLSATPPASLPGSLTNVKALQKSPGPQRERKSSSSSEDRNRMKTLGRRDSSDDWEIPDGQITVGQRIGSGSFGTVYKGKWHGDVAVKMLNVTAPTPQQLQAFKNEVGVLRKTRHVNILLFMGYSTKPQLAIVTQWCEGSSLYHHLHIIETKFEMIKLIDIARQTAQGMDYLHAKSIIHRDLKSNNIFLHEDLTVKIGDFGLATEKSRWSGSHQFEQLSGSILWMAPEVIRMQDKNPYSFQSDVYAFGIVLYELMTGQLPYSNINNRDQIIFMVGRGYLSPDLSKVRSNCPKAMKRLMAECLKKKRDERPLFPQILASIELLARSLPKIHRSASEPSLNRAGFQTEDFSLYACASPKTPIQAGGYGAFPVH

As for `CC(C)(C)c1cc(NC(=O)Nc2cccc(Oc3ccnc4[nH]c(=O)cnc34)c2)n(-c2ccccc2)n1`, the IC50 in data set [1] came to 58 nM; in [2], 280 nM. The concentration for 50% growth inhibition (GI50) in [3] is 170 nM. Besides, the peak concentration (Cmax) in [4] was 29.5 µM. Besides, the Tmax in data set [5] came out at 0.5 h. Moreover, the half-life in [6] is 1.4 h. The compound also gave a bioavailability in data set [7] of 6%. Also, the Ratio in data set [8] worked out at 170.
`CSc1cc(Oc2ccnc3[nH]c(=O)cnc23)ccc1NC(=O)Nc1cc(C(C)(C)C)nn1-c1ccc(C)cc1`: the concentration for half-maximal inhibition (IC50) amounted to 19 nM in data set [1] and 5 nM in data set [2]. Moreover, in [3], the GI50 is 1 nM. Also, the peak concentration (Cmax) in data set [4] turned out to be 101 µM. For the same compound, the time to peak (Tmax) in data set [5] came out at 3 h. In data set [6], this compound showed a half-life of 7.9 h. Besides, in [7], the bioavailability was 71%. Further, the Ratio in data set [8] is 101200.
`Cc1ccc(-n2nc(C(C)(C)C)cc2NC(=O)Nc2ccc(Oc3ccnc4[nH]c(=O)cnc34)cc2)cc1` came in with an IC50 in [2] of 96 nM. In data set [3], this compound had a GI50 of 62 nM. For the same compound, the Cmax in [4] came to 31.9 µM. Moreover, in [5], the time of peak concentration (Tmax) is 0.5 h. The compound also had a half-life in data set [6] of 6.3 h. Moreover, the bioavailability in [7] turned out to be 17%. Also, in data set [8], the Ratio is reported as 510.
Turning to `CC(C)(C)c1cc(NC(=O)Nc2ccc(Oc3ccnc4[nH]c(=O)cnc34)c3ccccc23)n(-c2ccccc2)n1`, the results for the half-inhibitory concentration (IC50) in data set [1] and in [2] were 77 nM and 8 nM, respectively. Besides, in data set [3], the GI50 was found to be 105 nM. In [4], this compound displayed a peak concentration (Cmax) of 14.2 µM. The Tmax in [5] amounted to 0.25 h. The same compound showed a half-life in data set [6] of 1.7 h. In addition, the bioavailability in data set [7] was 7%. In data set [8], the Ratio is recorded as 130.
Take `Cc1nc2c(Oc3ccc(NC(=O)Nc4cc(C(F)(F)F)ccc4F)c4ccccc34)ccnc2[nH]c1=O`: the IC50 in data set [1] worked out at 4 nM; in data set [2] it was 62 nM. This compound returned a 50% growth inhibitory concentration (GI50) in data set [3] of 36 nM. In data set [4], this compound came in with a Cmax of 0.316 µM. Further, in [5], the Tmax was found to be 3 h. In addition, in [7], the bioavailability was 4%.
As for `Cc1ccc(-n2nc(C(C)(C)C)cc2NC(=O)Nc2ccc(Oc3ccnc4[nH]c(S)nc34)cc2F)cc1`, the IC50 worked out at 310 nM in [1] and 55 nM in data set [2]. In data set [3], this compound returned a GI50 of 154 nM. In data set [4], this compound yielded a maximum concentration (Cmax) of 11.7 µM. Besides, the Tmax in data set [5] worked out at 3 h. In data set [6], the half-life was 3.3 h. Besides, in data set [7], the bioavailability was 13%. Besides, the Ratio in [8] is 76.
As for `Cc1ccc(-n2nc(C(C)(C)C)cc2NC(=O)Nc2cccc(Oc3ccnc4[nH]c(=O)cnc34)c2)cc1`, the RatioGI50 in data set [9] is on record as 60; in data set [12] it was 130. The GI50 in [10] was determined as 12000 nM; in data set [11], 26000 nM; in [3], 190 nM. Further, the IC50 came to 87 nM in data set [1] and 274 nM in data set [2]. This compound also gave a Cmax in data set [4] of 27 µM. Besides, the Tmax in data set [5] was determined as 0.5 h. The compound further had a half-life in [6] of 4 h. Besides, the bioavailability in [7] was determined as 27%. The Ratio in data set [8] stood at 142.
As for `Cc1nc2nccc(Oc3ccc(NC(=O)Nc4cc(C(F)(F)F)ccc4F)c(F)c3)c2[nH]c1=O`, the figures for the IC50 in data set [1] and in data set [2] were 258 nM and 20000 nM, respectively. For the same compound, in data set [3], the GI50 was 2700 nM.
On the same counts, the results for `CN(C)c1nc2c(Oc3ccc(NC(=O)Nc4cc(C(F)(F)F)ccc4F)c(F)c3)ccnc2[nH]1` are 25 nM, 6000 nM and 116 nM.
`Cc1ccc(-n2nc(C(C)(C)C)cc2NC(=O)Nc2ccc(Oc3ccnc4[nH]c(=O)cnc34)cc2F)cc1` registered an IC50 in [2] of 24 nM. The GI50 in data set [3] was 15 nM. This compound also yielded a Cmax in data set [4] of 33.6 µM. The Tmax in data set [5] worked out at 3 h. In [6], this compound gave a half-life of 5.9 h. Also, the bioavailability in data set [7] turned out to be 24%. Further, the Ratio in data set [8] amounted to 2240.
`CC(C)(C)c1cc(NC(=O)Nc2ccc(Oc3ccnc4ncc(=O)[nH]c34)cc2F)n(-c2ccccc2)n1`: the values for the half-maximal inhibitory concentration (IC50) in data set [1] and in data set [2] were 940 nM and 650 nM, respectively. In addition, it took 940 nM to inhibit growth in data set [3] by half (GI50).
In the case of `CC(C)(C)c1cccc(C(=O)Nc2cccc(Oc3ccnc4ncc(=O)[nH]c34)c2)c1`, the half-maximal inhibitory concentration (IC50) came out at 34 nM in data set [1] and 3500 nM in [2]. Also, the GI50 in [3] came to 2540 nM.
Take `Nc1nc2c(Oc3ccc(NC(=O)Nc4cc(C(F)(F)F)ccc4F)c(F)c3)ccnc2[nH]c1=O`: the 50% inhibitory concentration (IC50) was 30 nM in data set [1] and 1550 nM in data set [2]. The compound further came in with a GI50 in [3] of 1550 nM.
With `Cc1ccc(-n2nc(C(C)(C)C)cc2NC(=O)Nc2ccc(Oc3ccnc4[nH]c(=O)c(=O)[nH]c34)cc2F)cc1`, the 50% inhibitory concentration (IC50) in data set [1] turned out to be 90 nM; in [2], 75 nM. This compound displayed a GI50 in data set [3] of 79 nM. In [4], this compound gave a Cmax of 5.54 µM. Further, the Tmax in data set [5] came out at 3 h. Besides, in data set [6], the half-life was 5.4 h. The bioavailability in data set [7] stood at 1%. Further, in data set [8], the Ratio was determined as 70.
